CHO parental Ca – ATP-evoked calcium signal inhibitors, parental CHO, primary screen, counter-screen for OX1R antagonist project, cell-based, fluorescence, Fluo-8 calcium dye. parental CHO-K1, ATP-induced calcium, Fluo-8 fluorescence. 0.63% of 330,000 active. inhibition, % at 5.6 µM;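 active = inhibition above that plate's mean sample inhibition plus 3 SD, cut at about 26% in these data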;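 note: 0% = ATP-challenged DMSO wells and 100% = DMSO wells without ATP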
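Assay system: parental CHO cells; Read-out basis: percent inhibition of ATP-evoked calcium rise, normalized to controls; Benchmarks: ATP and no-ATP DMSO wells; Compound dosing: single nominal dose of 5.6 µM per compound; Signal: Fluo-8 calcium dye fluorescence; Also added: ATP as calcium-mobilizing challenge; Repeats: singlicate.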
TAAR1 agonist – human TAAR1 agonists, primary screen, Fluo-8 calcium fluorescence, CHO RD-HGA16 cells; vehicle wells 0%, saturating PEA agonist 100%; activation, % at 3 µM; 0.99% of 360,000 active;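 active = activation above the mean activation of all test compounds in the run plus 3 SD, cut at about 38% in these data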
Target sequence (Q96RJ0 whole entry, looked up): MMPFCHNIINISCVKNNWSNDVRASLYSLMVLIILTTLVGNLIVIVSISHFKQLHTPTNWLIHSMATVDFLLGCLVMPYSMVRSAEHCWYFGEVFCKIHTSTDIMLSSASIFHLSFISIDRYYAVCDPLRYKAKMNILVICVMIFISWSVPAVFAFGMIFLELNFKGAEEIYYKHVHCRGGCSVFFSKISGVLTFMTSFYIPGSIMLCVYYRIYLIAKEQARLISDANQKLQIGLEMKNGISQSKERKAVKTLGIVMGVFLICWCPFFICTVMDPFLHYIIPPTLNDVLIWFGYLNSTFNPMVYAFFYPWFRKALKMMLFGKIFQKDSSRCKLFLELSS
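System: CHO-derived RD-HGA16 cells with stable Gα16 and human TAAR1 / Times: 17-24 h plating, Fluo-8 75 min 37 °C, 30 min RT / Technique: calcium-sensitive Fluo-8 signal, excitation 470-495, emission 515-575 nm / Measure: % activation relative to PEA EC100 response / Benchmarks: DMSO and PEA EC100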
GPR7 antagonist – GPR7 receptor antagonists, primary screen, cell-based, fluorescence, single concentration | Neuropeptides B/W receptor type 1 (Homo sapiens), P48145 | GPR7-expressing cells, fluorescence antagonist assay | inhibition, % at 4.4 µM | 1.1% of 290,000 active; in the data active = inhibition above about 16%, passing the limit was not always enough;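 note: cells stimulated with the agonist NPW; 0% = agonist with vehicle and 100% = vehicle without agonist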
Target sequence (P48145 whole entry, looked up): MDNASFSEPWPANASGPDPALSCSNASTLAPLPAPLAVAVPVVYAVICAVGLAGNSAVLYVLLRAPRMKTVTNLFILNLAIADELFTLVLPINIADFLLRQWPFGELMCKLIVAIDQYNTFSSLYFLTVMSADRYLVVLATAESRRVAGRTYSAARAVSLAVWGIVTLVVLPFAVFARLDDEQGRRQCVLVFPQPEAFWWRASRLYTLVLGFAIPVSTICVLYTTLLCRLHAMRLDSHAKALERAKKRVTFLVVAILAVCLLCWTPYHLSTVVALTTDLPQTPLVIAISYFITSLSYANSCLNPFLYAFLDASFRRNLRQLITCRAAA
TAAR1 antag – human TAAR1 antagonists, primary screen, Fluo-8 calcium fluorescence, CHO RD-HGA16 cells; antagonist; inhibition, % at 3 µM; 1.5% of 360,000 active;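 active = inhibition above a per-plate cutoff, the mean inhibition of test compounds on that plate plus 3 SD, cut at about 49% in these data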;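 note: 0% = DMSO plus EC80 beta-PEA response and 100% = DMSO alone without agonist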
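Assay system: CHO-derived RD-HGA16 cells stably expressing human TAAR1 plus Gα16. Timing: 140 s kinetic read after compound, 140 s after agonist. Technique: kinetic Fluo-8 calcium fluorescence measurement. Measure: % inhibition of agonist calcium response.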
OX1R antag-1 – OX1R (HCRTR1) antagonists, primary screen, fluorescence, CHO/OX1R cells, Fluo-8 calcium, orexin A. Orexin/Hypocretin receptor type 1 (Homo sapiens), O43613. Fluo-8 calcium fluorescence. inhibition, % at 5 µM. 0.43% of 330,000 active;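 active = inhibition above its plate's threshold, mean inhibition of all tested compounds on the plate plus 3 SD, cut at about 37% in these data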;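 note: 0% = orexin A challenge wells and 100% = SB-334867-A antagonist wells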
OX1R antag-2 – antagonists of human orexin 1 receptor (OX1R). Orexin/Hypocretin receptor type 1 (Homo sapiens), O43613. inhibition, % at 6.6 µM. OX1R-expressing cells, FRET antagonist read-out. AID 485270, 2010. 1.8% of 330,000 active; in the data active = inhibition mostly above about 38%, no sharp cut-off; inactive = mostly below about 40%;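 note: 0% = agonist challenge alone and 100% = reference antagonist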
nonsel antag count – nonselective antagonists in TAAR1 counter-screen cells, counter-screen for hTAAR1 antagonist project, cell-based, fluorescence, calcium. AID 651780, 2012. 77% of 2,400 active. shares compounds with TAAR1 antag. inhibition, % at 3 µM. counterscreen cell line, antagonist mode; in the data active = inhibition above about 22%;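 note: CHO-Ga16 host cells stimulated with ATP at an EC80 level; 0% = agonist EC80 plus vehicle and 100% = vehicle without agonist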
TAAR1 ant conf – human TAAR1 antagonists, retest of hits, confirmation, cell-based, fluorescence. AID 651785, 2012. inhibition, % at 3 µM. shares compounds with TAAR1 antag. TAAR1-expressing cells, fluorescence antagonist read-out. 40% of 2,400 active; in the data active = inhibition above about 49%;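 note: CHO-Ga16 host cells challenged with agonist PEA near its EC80; 0% = agonist at EC80 plus vehicle and 100% = vehicle with no agonist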
Ga16 nonsel ag – calcium activation in Ga16-expressing cells, counter-screen for TAAR1 antagonist project, cell-based, fluorescence; shares compounds with TAAR1 antag; activation, % at 3 µM; agonist counterscreen; 18% of 2,400 active; AID 651953, 2012; in the data active = activation above about 12%;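 note: 0% = vehicle wells and 100% = saturating stimulus response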
TAAR1 ag counter – TAAR1 activation by candidate antagonists – cell-based, fluorescence, counter-screen for TAAR1 antagonist project. shares compounds with TAAR1 antag. activation, % at 3 µM. hTAAR1 cell line, agonist mode. 2% of 2,400 active; in the data active = activation above about 37%;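 note: CHO cells stably expressing TAAR1 with calcium dye readout; 0% = DMSO vehicle and 100% = full agonist response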
Numbers without * were called inactive. Sampled rows, rich in hits. Any-hit rate of the full collection: about 4.6%.

Results for CCOCc1c(C(=O)NC2=Nc3ccccc3NC(CC)=C2C(=O)OCC)oc2ccccc12 ?
CHO parental Ca: -21.4; TAAR1 agonist: 13.0; GPR7 antagonist: 1.9; TAAR1 antag: 60.9*; OX1R antag-1: -5.5; OX1R antag-2: 39.5*; nonsel antag count: 29.7*; TAAR1 ant conf: 55.4*; Ga16 nonsel ag: 4.4; TAAR1 ag counter: 2.0

How did CCCC(C(=O)NC1CCCC1)N(Cc1ccc2c(c1)OCO2)C(=O)c1snc(C(N)=O)c1N (centres undefined) do in these assays?
CHO parental Ca: -29.5; TAAR1 agonist: 16.6; GPR7 antagonist: 12.4; TAAR1 antag: 63.5*; OX1R antag-1: -6.7; OX1R antag-2: 10.6; nonsel antag count: 28.0*; TAAR1 ant conf: 48.6*; Ga16 nonsel ag: 9.5; TAAR1 ag counter: 11.3

Results for NCCCC[C@H]1CNC(=S)N1CC1CCCCC1 ?
CHO parental Ca: -7.8; TAAR1 agonist: 5.3; GPR7 antagonist: 2.8; TAAR1 antag: -0.4; OX1R antag-1: -8.2; OX1R antag-2: 17.7

What do the screens show for `CC(=O)c1c(C)[nH]c(C(=O)COC(=O)CN(C)S(=O)(=O)c2ccc(Cl)cc2)c1C`?
CHO parental Ca: -6.5; TAAR1 agonist: 22.5; GPR7 antagonist: -9.7; TAAR1 antag: 52.7*; OX1R antag-1: -14.8; OX1R antag-2: 27.4; nonsel antag count: 39.6*; TAAR1 ant conf: 42.4; Ga16 nonsel ag: 18.4*; TAAR1 ag counter: 11.2

What do the screens show for `C=CCOc1ccccc1CN1CCCC(CCC(=O)N(C)CCc2ccccn2)C1` (centres undefined)?
CHO parental Ca: -21.6; TAAR1 agonist: 1.2; GPR7 antagonist: -13.1; TAAR1 antag: 21.4; OX1R antag-1: -12.6; OX1R antag-2: 18.8

How did CC(=O)N1CCN(C(=O)c2cc(-c3cccc4ccccc34)nc3ccccc23)CC1 do in these assays?
CHO parental Ca: -17.8; TAAR1 agonist: 12.5; GPR7 antagonist: -15.9; TAAR1 antag: 66.9*; OX1R antag-1: -31.4; OX1R antag-2: 5.1; nonsel antag count: 32.7*; TAAR1 ant conf: 47.6; Ga16 nonsel ag: 9.4; TAAR1 ag counter: 9.7

How did O=C(COc1ccc(Cl)cc1)Nc1cccc(-c2ccc(N3CCOCC3)nn2)c1 do in these assays?
CHO parental Ca: -3.9; TAAR1 agonist: 13.0; TAAR1 antag: 68.1*; OX1R antag-1: -25.4; OX1R antag-2: 5.8; nonsel antag count: 32.5*; TAAR1 ant conf: 44.7; Ga16 nonsel ag: 7.2; TAAR1 ag counter: 3.8

Results for Cc1ccnc(NC(=O)c2cc([N+](=O)[O-])cc([N+](=O)[O-])c2)c1 ?
CHO parental Ca: -7.2; TAAR1 agonist: 5.0; GPR7 antagonist: -11.9; TAAR1 antag: 10.4; OX1R antag-1: -16.6; OX1R antag-2: 16.9

Results for Cc1nn(C)c(C)c1N1C(=O)c2cccc3c(Br)ccc(c23)C1=O ?
CHO parental Ca: 2.7; TAAR1 agonist: 17.2; GPR7 antagonist: -15.0; TAAR1 antag: 9.0; OX1R antag-1: 1.9; OX1R antag-2: 62.4

What do the screens show for `CCN1C(=O)c2ccc(C(=O)O)cc2C1=O`?
CHO parental Ca: 2.9; TAAR1 agonist: 6.1; GPR7 antagonist: -10.3; TAAR1 antag: 4.1; OX1R antag-1: -6.2; OX1R antag-2: 22.6

How did Cc1ccc(C)c(S(=O)(=O)N2CCCC2CNC(=O)C(=O)NCCc2ccccc2)c1 (centres undefined) do in these assays?
CHO parental Ca: -22.2; TAAR1 agonist: 19.8; TAAR1 antag: 68.5*; OX1R antag-1: -2.8; OX1R antag-2: 38.1*; nonsel antag count: 30.7*; TAAR1 ant conf: 47.2; Ga16 nonsel ag: 11.3; TAAR1 ag counter: 35.1

How did CC(C)n1c(O)c(N=NC(=O)CNC(=O)Cc2ccc(Cl)cc2)c2ccccc21 do in these assays?
CHO parental Ca: -28.5; TAAR1 agonist: 1.8; GPR7 antagonist: -18.9; TAAR1 antag: 18.5; OX1R antag-1: -24.8; OX1R antag-2: 5.9

What do the screens show for `Oc1ccccc1C1=Nc2nc3ccccc3n2C(c2ccccc2)C1` (centres undefined)?
CHO parental Ca: -32.8; TAAR1 agonist: 13.2; GPR7 antagonist: -9.8; TAAR1 antag: 53.8*; OX1R antag-1: -28.2; OX1R antag-2: 53.8; nonsel antag count: 31.2*; TAAR1 ant conf: 28.4; Ga16 nonsel ag: 4.2; TAAR1 ag counter: -2.9

Results for CC(C)c1cccc(-c2ccc3c(c2)S(=O)(=O)c2cccc(C(=O)NCc4ccccc4)c2C3=O)c1 ?
CHO parental Ca: -6.2; TAAR1 agonist: 7.0; TAAR1 antag: 60.8*; OX1R antag-1: -11.3; OX1R antag-2: 2.6; nonsel antag count: 36.1*; TAAR1 ant conf: 47.3; Ga16 nonsel ag: 3.6; TAAR1 ag counter: 2.4

What do the screens show for `Cc1cccc(NC(=O)c2ccc(Cl)c(S(=O)(=O)N3CCCC3)c2)n1`?
CHO parental Ca: -16.3; TAAR1 agonist: 3.2; GPR7 antagonist: -13.1; TAAR1 antag: -5.0; OX1R antag-1: -26.0; OX1R antag-2: 28.4

Results for C[C@]12CC[C@H]3C(=CCc4cc(O)ccc43)[C@@H]1CCC2=O ?
CHO parental Ca: -4.5; TAAR1 agonist: 16.4; GPR7 antagonist: 6.9; TAAR1 antag: 83.4*; OX1R antag-1: -2.3; OX1R antag-2: 8.1; nonsel antag count: 35.1*; TAAR1 ant conf: 59.3*; Ga16 nonsel ag: 11.7*; TAAR1 ag counter: 13.0

What do the screens show for `COc1ccc2cc(-c3[nH]ncc3CN3CCCN(c4ccccc4)CC3)ccc2c1`?
CHO parental Ca: -21.4; TAAR1 agonist: -2.2; GPR7 antagonist: -12.2; TAAR1 antag: 105.7*; OX1R antag-1: -26.8; OX1R antag-2: 6.0; nonsel antag count: 10.2; TAAR1 ant conf: 16.2; Ga16 nonsel ag: 21.6*; TAAR1 ag counter: 55.8*

How did Cc1ccc(-c2nc3ccccc3[nH]2)cc1NC(=S)NC(=O)c1ccccc1Br do in these assays?
CHO parental Ca: -18.9; TAAR1 agonist: 7.2; GPR7 antagonist: -3.8; TAAR1 antag: 69.9*; OX1R antag-1: 38.6; OX1R antag-2: 86.8*; nonsel antag count: 35.8*; TAAR1 ant conf: 47.1; Ga16 nonsel ag: 5.6; TAAR1 ag counter: -0.3
